In one series the test system is rat primary tanycytes. As to the kind of experiment: pCREB induction in primary tanycytes. The class given is cell-based. As to conditions: Supplementary Fig. 2a.
For series [1], the system named is dipeptidyl peptidase 4 (DPP-4). The settings on record: cited from earlier work.
The format of series [2] is in vivo, mouse.
The next series concerns hypothalamic neurons. The class given is in vivo, mouse.
Series [3] relates to tanycytes and neuron-like cells of the ME and vmARH. The experiment in a line: pCREB immunohistochemistry in ME/ARH after intravenous liraglutide. The class given is in vivo, mouse. As to conditions: mice, 90 nmol/Kg, at 1 min, n = 4 animals per group, Fig. 1f-h. The procedure, abridged: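 Male mice, 8-10 weeks, fitted with a jugular vein catheter under ketamine-xylazine. Saline or liraglutide given i.v. at 90 nmol/Kg, then transcardial perfusion with saline and 0.1M PBS-4% PFA (pH 7.4). 30 μm free-floating sections double-stained with chicken anti-vimentin and rabbit anti-phospho-CREB. pCREB-positive tanycytes and neuron-like cells counted in ME, vmARH, dmARH and total ARH, 3–4 sections per animal. Unpaired t-test.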

In series [4] the test system is tuberal region of the hypothalamus. It counts as in vivo, mouse. The settings on record: mice, intravenous (jugular vein), 90 nmol/Kg, 15 and 60 seconds after injection; Fig. 1a.
A further series has as its system primary tanycytes. The class given is in vitro ADME, rat. The settings on record: 37 °C. The method, boiled down: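 Rat tanycytes from median eminences of P10 pups, seeded on coated permeable supports (90 000 cells/cm2) 17 days after isolation: 4 days in 10% donor bovine serum, then 3 days serum-free with insulin and putrescine. On day 7, 15 min preincubation at 37 °C ± 1000 nM exendin9-39. Apical 0.7 nM 125I-liraglutide (1 μCi/ml) ± unlabeled liraglutide 10–10 000 nM, 60 min, 37 °C, shaking. Uptake read from cut supports; release in fresh buffer up to 1 h.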

“Also recorded” adds a separate entry of the source. Some results are limits rather than exact numbers.

In the case of `CCCCCCCCCCCCCCCC(=O)N[C@@H](CCC(=O)NCCCC[C@H](NC(=O)[C@H](C)NC(=O)[C@H](C)NC(=O)[C@H](CCC(N)=O)NC(=O)CNC(=O)[C@H](CCC(=O)O)NC(=O)[C@H](CC(C)C)NC(=O)[C@H](Cc1ccc(O)cc1)NC(=O)[C@H](CO)NC(=O)[C@H](CO)NC(=O)[C@@H](NC(=O)[C@H](CC(=O)O)NC(=O)[C@H](CO)NC(=O)[C@@H](NC(=O)[C@H](Cc1ccccc1)NC(=O)[C@@H](NC(=O)CNC(=O)[C@H](CCC(=O)O)NC(=O)[C@H](C)NC(=O)[C@@H](N)Cc1cnc[nH]1)[C@@H](C)O)[C@@H](C)O)C(C)C)C(=O)N[C@@H](CCC(=O)O)C(=O)N[C@@H](Cc1ccccc1)C(=O)N[C@H](C(=O)N[C@@H](C)C(=O)N[C@@H](Cc1c[nH]c2ccccc12)C(=O)N[C@@H](CC(C)C)C(=O)N[C@H](C(=O)N[C@@H](CCCNC(=N)N)C(=O)NCC(=O)N[C@@H](CCCNC(=N)N)C(=O)NCC(=O)O)C(C)C)[C@@H](C)CC)C(=O)O` [liraglutide], in the series on rat primary tanycytes (liraglutide treatment), the “pCREB in rat primary tanycytes” value is “induced”. Further, the “Cleavage by DPP-4 and half-life compared to endogenous GLP1” value in series [1] (ref Kim and Egan, 2008) was “reduces its cleavage by DPP-4 and prolongs its half-life”. In series [2] (control mice, 0.1 mg/kg for 3 consecutive days, vs saline), the Energy expenditure result is “markedly reduced”. Further, in series [2] (control mice, 0.1 mg/kg for 3 consecutive days, vs saline, Fig. 3b), the Food intake entry was “markedly reduced”. Besides, the Fatty acid oxidation entry in series [2] (control mice, 0.1 mg/kg for 3 consecutive days, Fig. 3e) was “increased fatty acid oxidation”. For the same molecule, the Fat mass result in series [2] (control mice, 0.1 mg/kg for 3 consecutive days, NMR body composition, Fig. 3d) is on record as “fat mass reduction”. In addition, the “Anti-obesity effects in iBot mice” value in series [2] (mouse, in vivo, 0.1 mg/kg) was “abrogated”. For the same molecule, the “c-Fos activation of neurons in AHN, PVH and LHA, control mice” value in the series on hypothalamic neurons (anesthetized control mice, ten minutes after intravenous injection, 90 nmol/Kg) is given as “activated”. The “c-Fos expression in DMH and ZI, control mice” value with hypothalamic neurons (control mice, one hour after intraperitoneal injection) was “did not significantly upregulate c-Fos expression”. Moreover, the “c-Fos expression, iBot mice” value in the series with hypothalamic neurons (iBot littermates, one hour after intraperitoneal injection, Fig. 2d-f) was “unaffected”. Moreover, the “c-Fos expression in hypothalamic neurons, iBot mice” value with hypothalamic neurons (mouse, in vivo, iv) is “failed to significantly induce c-Fos expression”. Further, the “c-Fos activation of neurons in PVH and LHA (not AHN), control mice” value in the series on hypothalamic neurons (unanesthetized control mice, one hour after intraperitoneal injection, Fig. 2) is given as “remain activated”. Further, the “pCREB in tanycytes and neuron-like cells of the ME and vmARH vs saline” value in series [3] is “markedly induced pCREB”. Also, in series [4], the “Route of brain entry of fluorescently labeled liraglutide” value was “did not cross the microvascular endothelial cells of the BBB; also recorded: extravasated through the fenestrated vessels of the ME”.

As for “Glucagon-like peptide 1 (GLP1; 7–36 amide)”, in series [1] (in vivo, ref not given), the “Degradation by DPP-4 in vivo” value is “rapid degradation”.

“^125I-liraglutide: radioactively labeled liraglutide”: the “Liraglutide accumulation in tanycytes relative to endothelial cells” value with primary tanycytes (125I-liraglutide 0.7 nM, with or without unlabeled liraglutide 10 μM, transwell, uptake buffer pH 7.4, 60 min, n = 3, 3, 8, 8 wells from 2 independent experiments, Fig. 1c) is “approximately 4 times”. In addition, in the series with primary tanycytes (pulse-chase experiment in vitro, Fig. 1e), the “Time to saturation of uptake by tanycytes” value was at most 15 min.

As for exendin 9-39, in the series with rat primary tanycytes (co-treatment with liraglutide), the “Effect on liraglutide-induced pCREB in rat primary tanycytes” value is recorded as “blunted”.

Turning to “liraglutide^564: fluorescently labeled liraglutide provided by Novo Nordisk”, in series [4], the “Route of brain entry of fluorescently labeled liraglutide” value was “does not extravasate from BBB vessels”.

The values are drawn from PMC7613793 (Cell metabolism, 2022).
